# From ChEMBL document CHEMBL1123988, “Studies on antifungal agents. 23. Novel substituted 3,5-diphenyl-3-(1H-imidazol-1-ylmethyl)- 2-alkylisoxazolidine derivatives” (1988)
# Tests used:
# Trichophyton rubrum = experiment: In vitro antifungal activity against Trichophyton rubrum ATCC 18762; assay type: functional
# Procedure, shortened: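 Dermatophyte was grown about 2 weeks on Potato Flake Agar at 26 °C, washed off the plate with sterile water and diluted to 1 × 10^4 cells/mL by hemacytometer count. Agar wells (Antibiotic Medium 3 + 2% agar, compound 70 to 0.2 µg/mL, four- or six-point) were inoculated with 0.05 mL and incubated at 26 °C until controls grew. MIC was the lowest dilution showing no visible growth.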
# Trichophyton tonsurans [1] = experiment: (§1) In vitro antifungal activity against Trichophyton tonsurans ATCC 9085; assay type: functional
# Procedure, shortened: (§2)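 Solid agar MIC in 24-well plates. Compound was diluted 10-fold into Antibiotic Medium 3 + 2% agar at 70 to 0.2 µg/mL, using four- or six-point schemes, with a ketoconazole control. The organism was grown on Potato Flake Agar at 26 °C, counted by hemacytometer and diluted to 1 × 10^4 cells/mL. Wells received 0.05 mL and were incubated at 26 °C until control growth appeared. MIC was the lowest dilution with no visible growth.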
# Microsporum audouinii = experiment: In vitro antifungal activity against Microsporum audouinii ATCC 9079; assay type: functional; procedure, shortened: as §2
# Aspergillus fumigatus = experiment: In vitro antifungal activity against Aspergillus fumigatus ATCC 28212; assay type: functional
# Procedure, shortened: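 Agar-well MIC with Antibiotic Medium 3 + 2% agar containing compound at 70 to 0.2 µg/mL, using four- or six-point dilutions. Mold was grown about 1 week on Potato Flake Agar at 26 °C, swabbed into sterile water, counted by hemacytometer and adjusted to 1 × 10^4 cells/mL. MIC was the lowest dilution without visible growth.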
# Microsporum canis = experiment: In vitro antifungal activity against Microsporum canis ATCC 44459; assay type: functional; procedure, shortened: as §2
# Candida albicans [2] = experiment: In vitro antifungal activity against Candida albicans ATCC 10259; assay type: functional
# Procedure, shortened: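 Yeast was cultured overnight on Potato Flake Agar at 26 °C, swabbed into sterile water, counted by hemacytometer and diluted to 1 × 10^4 cells/mL. Wells (24-well) contained Antibiotic Medium 3 + 2% agar with compound at 70 to 0.2 µg/mL, in four- or six-point series. Each well got 0.05 mL and was held at 26 °C until control growth was visible. MIC was the lowest concentration with no visible growth.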
# Trichophyton benhamiae = experiment: (§3) In vitro antifungal activity against Trichophyton mentagrophytes ATCC 9533; assay type: functional, Arthroderma benhamiae; procedure, shortened: as §2
# Epidermophyton floccosum = experiment: In vitro antifungal activity against Epidermophyton floccosum ATCC E-18397; assay type: functional; procedure, shortened: as §2
# [3] = system: Trichophyton schoenleinii; experiment: In vitro antifungal activity against Trichophyton schoenleinii ATCC 22775; assay type: functional; procedure, shortened: as §2
# Candida albicans [4] = experiment: In vitro antifungal activity against Candida stellatoidea ATCC 36232; assay type: functional; procedure, shortened: as §2
# [5] = as §3; assay type: functional, Arthroderma benhamiae; conditions: Trichophyton benhamiae; procedure, shortened: as §2
# Trichophyton tonsurans [6] = experiment: as §1; assay type: functional; remark: listed apart in the source
# Procedure, shortened: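 Solid agar MIC in 24-well plates. Compound was diluted 10-fold into Antibiotic Medium 3 + 2% agar, using either a […] or a 70/20/7/2/0.7/0.2 µg/mL scheme. Cells counted by hemacytometer were diluted to 1 × 10^4 cells/mL, and 0.05 mL was inoculated. Plates were incubated at 26 °C until compound-free controls grew. MIC is the lowest dilution with no visible growth.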
# Candida albicans [7] = experiment: Antifungal activity in rat vaginal candidasis, 4 day postinfection with Candida. albicans SOB FM-391; assay type: functional
# Procedure, shortened: (§4)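 Ovariectomized female Sprague–Dawley rats (170–230 g), eight per group, kept in pseudoestrus with weekly sc estradiol valerate (0.5 mg). Intravaginal challenge on day 4 with 1 × 10^7 organisms in 0.1 mL RPMI+. Oral dosing at 20 mg/kg in 1% (carboxymethyl)cellulose, twice daily for 7 days from 24 h post-infection. Vaginal swabs in PBS were serially diluted and plated on SDA for 48 h at 24–26 °C. Read-out is log10 organisms/mL lavage fluid.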
# Candida albicans [8] = experiment: Antifungal activity in rat vaginal candidasis, 7 day postinfection with Candida. albicans SOB FM-391; assay type: functional; procedure, shortened: as §4
# Candida albicans [9] = experiment: Antifungal activity in rat vaginal candidasis, 3 day postinfection with Candida. albicans SOB FM-391; assay type: functional; procedure, shortened: as §4
# Candida albicans [10] = experiment: Antifungal activity in rat vaginal candidasis, 8 day postinfection with Candida. albicans SOB FM-391; assay type: functional; procedure, shortened: as §4
# Candida albicans [11] = experiment: Antifungal activity in rat vaginal candidasis, 1 day postinfection with Candida. albicans SOB FM-391; assay type: functional; procedure, shortened: as §4
# Candida albicans [12] = experiment: Antifungal activity in rat vaginal candidasis, 2 day postinfection with Candida. albicans SOB FM-391; assay type: functional; procedure, shortened: as §4
# [13] = system: Trichophyton schoenleinii; experiment: In vitro antifungal activity against Trichophyton schoenleinii ATCC 22775
# Trichophyton tonsurans [14] = experiment: In vitro antifungal activity against Trichophyton tonsurans ATCC 9085
SMILES,MIC (Trichophyton rubrum) [µg/mL],MIC (Trichophyton tonsurans [1]) [µg/mL],MIC (Microsporum audouinii) [µg/mL],MIC (Aspergillus fumigatus) [µg/mL],MIC (Microsporum canis) [µg/mL],MIC (Candida albicans [2]) [µg/mL],MIC (Trichophyton benhamiae) [µg/mL],MIC (Epidermophyton floccosum) [µg/mL],MIC [3] [µg/mL],MIC (Candida albicans [4]) [µg/mL],MIC [5] [µg/mL],MIC (Trichophyton tonsurans [6]) [µg/mL],Log (Candida albicans [7]),Log (Candida albicans [8]),Log (Candida albicans [9]),Log (Candida albicans [10]),Log (Candida albicans [11]),Log (Candida albicans [12]),MIC [13] [µg/mL],MIC (Trichophyton tonsurans [14]) [µg/mL]
CN1O[C@H](c2ccccc2Cl)C[C@@]1(Cn1ccnc1)c1ccc(Cl)cc1,0.7,< 0.2,2,7,2,7,< 0.2,< 0.2,0.7,0.7,–,–,–,–,–,–,–,–,–,–
Cc1ccc([C@H]2C[C@@](Cn3ccnc3)(c3ccc(Cl)cc3)N(C)O2)cc1,2,–,20,70,7,20,–,2,2,0.7,2,2,–,–,–,–,–,–,–,–
COc1ccc([C@@H]2C[C@@](Cn3ccnc3)(c3ccc(OC)cc3)N(C)O2)cc1,20,20,70,> 70,20,70,20,7,70,20,–,–,–,–,–,–,–,–,–,–
CC(=O)N1CCN(c2ccc(OCC3COC(Cn4ccnc4)(c4ccc(Cl)cc4Cl)O3)cc2)CC1 (stereo not drawn) [KETOCONAZOLE],0.7,–,7,7,2,20,2,< 0.2,0.7,20,–,< 0.2,0,0,0.3,0,5,1.5,–,–
CN1O[C@H](c2ccccc2)C[C@@]1(Cn1ccnc1)c1ccc(F)cc1,2,–,–,20,–,70,–,–,–,–,–,–,–,–,–,–,–,–,–,–
Cc1ccc([C@@H]2C[C@@](Cn3ccnc3)(c3ccc(Cl)cc3)N(C)O2)cc1,2,0.7,7,70,7,7,0.7,0.7,2,0.7,–,–,–,–,–,–,–,–,–,–
CN1O[C@H](c2c(Cl)cccc2Cl)C[C@@]1(Cn1ccnc1)c1ccc(Cl)cc1,0.7,0.7,20,2,2,7,7,0.7,7,7,–,–,–,–,–,–,–,–,–,–
CN1O[C@H](c2ccccc2)C[C@@]1(Cn1ccnc1)c1ccccc1,2,0.7,20,70,7,70,0.7,7,7,7,–,–,–,–,–,–,–,–,–,–
CN1O[C@H](c2ccccc2)C[C@@]1(Cn1ccnc1)c1ccc(Cl)cc1,0.7,–,7,70,2,20,< 0.2,0.7,–,7,–,–,–,–,–,–,–,–,2,0.7
Fc1ccc([C@]2(Cn3ccnc3)C[C@@H](c3ccccc3)ON2Cc2ccccc2)cc1,0.7,–,–,> 70,–,20,–,–,–,–,–,–,–,–,–,–,–,–,–,–
CN1O[C@@H](c2c(Cl)cccc2Cl)C[C@@]1(Cn1ccnc1)c1ccc(Cl)cc1,0.7,0.7,20,7,2,7,7,0.7,7,7,–,–,–,–,–,–,–,–,–,–
CN1O[C@H](c2ccc(Cl)cc2)C[C@@]1(Cn1ccnc1)c1ccc(Cl)cc1,0.7,< 0.2,2,7,2,7,< 0.2,< 0.2,0.7,2,–,–,3.4,3.3,3.6,1.8,4.7,4,–,–
